Active and inactive are the calls of the source. No cut-off for these calls is given here.
Tests used:
[1] = target: Gamma-aminobutyric acid receptor subunit alpha-1/beta-3/delta (Rattus norvegicus) (UniProt P18506+P62813+P63079); experiment: Modulation of rat […] GABA-A receptor alpha1beta3delta expressed in HEK293 cells up to 10 uM in presence of GABA by patch-clamp assay relative to control; format: cell-based
How it was run: (§1)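 Rat GABA-A subunits were transiently co-transfected with eGFP into HEK293 cells on coverslips. Fluorescent cells were recorded by whole-cell patch clamp 48 h later; bath pH 7.4, KCl/KOH pipette pH 7.2. Compound was applied at increasing concentrations up to 10 µM with the receptor-specific GABA EC20. Peak currents were fitted logistically for EC50, Hill and % modulation, as mean ± S.E.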

[2] = target: T1, Gamma-aminobutyric acid receptor subunit alpha-1/beta-3 (Rattus norvegicus) (UniProt P62813+P63079); experiment: Agonist activity at rat […] GABA-A receptor alpha1beta3 expressed in HEK293 cells assessed as ratio of I0 to GABA Imax at 10 uM in absence of GABA by patch-clamp assay; format: cell-based
How it was run: (§2)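 Whole-cell patch clamp on single fluorescent HEK 293 cells 48 h after transient co-transfection with rat subunit cDNAs plus eGFP. Extracellular solution 135 mM NaCl, 5.3 mM KCl, 2 mM CaCl2, 2 mM MgSO4, 10 mM HEPES pH 7.4, perfused 3 mL/min. Compound at 10 µM without GABA. Current expressed relative to 1 mM GABA at the same receptor (I0/Imax GABA), mean ± S.D. of n experiments.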

[3] = organism: Rattus norvegicus; experiment: Selectivity ratio of IC50 for rat GABA-A receptor alpha6beta3gamma2 expressed in HEK293 cells to IC50 for rat GABA-A receptor alpha6beta3delta expressed in HEK293 cells; format: cell-based
[4] = target: GABA A receptor alpha-6/beta-2/gamma-2 (Rattus norvegicus, UniProt P18508+P30191+P63138); experiment: Displacement of [3H]EBOB from rat GABA-A receptor alpha6beta2gamma2 expressed in HEK293 cell membranes after 90 mins by liquid scintillation counting analysis
GABA A receptor alpha-6/beta-2/gamma-2, sequence (P18508 whole entry): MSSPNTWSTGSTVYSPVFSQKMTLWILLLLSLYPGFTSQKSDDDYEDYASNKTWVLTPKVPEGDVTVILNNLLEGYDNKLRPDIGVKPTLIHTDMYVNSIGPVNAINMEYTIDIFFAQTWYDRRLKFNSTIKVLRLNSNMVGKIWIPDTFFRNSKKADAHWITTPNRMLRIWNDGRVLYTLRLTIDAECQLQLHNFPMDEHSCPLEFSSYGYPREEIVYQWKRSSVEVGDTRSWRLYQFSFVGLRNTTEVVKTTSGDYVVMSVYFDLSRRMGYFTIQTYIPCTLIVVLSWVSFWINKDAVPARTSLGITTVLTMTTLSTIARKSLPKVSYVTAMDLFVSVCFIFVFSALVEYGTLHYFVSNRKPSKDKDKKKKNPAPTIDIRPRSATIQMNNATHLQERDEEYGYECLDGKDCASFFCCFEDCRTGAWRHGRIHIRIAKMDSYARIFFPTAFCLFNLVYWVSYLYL
GABA A receptor alpha-6/beta-2/gamma-2, sequence (P30191 whole entry): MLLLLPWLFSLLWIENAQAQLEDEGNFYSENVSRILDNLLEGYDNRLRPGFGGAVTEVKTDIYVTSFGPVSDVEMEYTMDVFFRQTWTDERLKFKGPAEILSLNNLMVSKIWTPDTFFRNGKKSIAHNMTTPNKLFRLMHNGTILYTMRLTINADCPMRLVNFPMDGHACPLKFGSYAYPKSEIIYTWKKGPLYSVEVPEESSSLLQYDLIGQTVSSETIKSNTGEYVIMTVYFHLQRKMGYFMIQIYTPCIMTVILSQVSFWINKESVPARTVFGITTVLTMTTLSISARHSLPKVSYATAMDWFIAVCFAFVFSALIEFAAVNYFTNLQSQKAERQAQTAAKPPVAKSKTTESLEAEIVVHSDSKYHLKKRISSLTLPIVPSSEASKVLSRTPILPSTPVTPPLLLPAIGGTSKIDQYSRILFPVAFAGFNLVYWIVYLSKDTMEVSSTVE
GABA A receptor alpha-6/beta-2/gamma-2, sequence (P63138 whole entry): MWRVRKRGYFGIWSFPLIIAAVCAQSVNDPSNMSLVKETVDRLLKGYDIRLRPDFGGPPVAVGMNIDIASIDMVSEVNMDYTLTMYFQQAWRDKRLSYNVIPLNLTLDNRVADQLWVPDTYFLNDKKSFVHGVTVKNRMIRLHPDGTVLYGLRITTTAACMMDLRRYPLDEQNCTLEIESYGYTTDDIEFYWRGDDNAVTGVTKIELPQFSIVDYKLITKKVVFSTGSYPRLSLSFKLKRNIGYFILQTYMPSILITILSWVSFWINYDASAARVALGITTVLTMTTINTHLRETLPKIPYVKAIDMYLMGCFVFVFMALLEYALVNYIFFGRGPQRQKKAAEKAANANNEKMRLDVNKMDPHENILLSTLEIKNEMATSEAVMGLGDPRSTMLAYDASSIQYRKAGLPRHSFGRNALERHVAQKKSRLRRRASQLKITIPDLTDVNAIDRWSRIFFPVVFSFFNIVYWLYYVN
How it was run: (§3)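 Crude membranes from HEK 293 cells transiently Ca-phosphate-transfected with rat subunit cDNAs, harvested at 48 h. Membranes (150-200 µg protein) incubated with 3 nM [3H]EBOB in 50 mM Tris/citrate pH 7.3 plus 0.2 M NaCl. Compound up to 10 µM, final DMSO 0.1%, no GABA, 90 min at 21 °C. Bound radioligand collected by GF/C filtration and counted by scintillation.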

[5] = target: Gamma-aminobutyric acid receptor subunit alpha-6/beta-2/delta (Rattus norvegicus, UniProt P18506+P30191+P63138); experiment: Displacement of [3H]EBOB from rat GABA-A receptor alpha6beta2delta expressed in HEK293 cell membranes after 90 mins by liquid scintillation counting analysis; how it was run: as §3
Gamma-aminobutyric acid receptor subunit alpha-6/beta-2/delta, sequence (P18506 whole entry): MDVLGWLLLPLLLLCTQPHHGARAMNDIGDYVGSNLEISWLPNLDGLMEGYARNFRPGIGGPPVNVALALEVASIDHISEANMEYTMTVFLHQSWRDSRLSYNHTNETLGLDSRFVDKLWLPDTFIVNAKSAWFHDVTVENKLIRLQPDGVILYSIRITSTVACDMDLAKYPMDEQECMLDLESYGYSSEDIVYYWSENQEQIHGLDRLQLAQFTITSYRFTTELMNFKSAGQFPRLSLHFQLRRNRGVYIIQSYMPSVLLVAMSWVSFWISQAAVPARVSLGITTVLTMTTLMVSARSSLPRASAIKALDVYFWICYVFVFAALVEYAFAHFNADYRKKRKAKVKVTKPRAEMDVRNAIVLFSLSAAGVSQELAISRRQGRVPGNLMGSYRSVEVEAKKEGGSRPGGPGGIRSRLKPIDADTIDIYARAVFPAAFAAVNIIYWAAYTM
Gamma-aminobutyric acid receptor subunit alpha-6/beta-2/delta, sequence (P30191 whole entry): as the sequence (P30191 whole entry) above
Gamma-aminobutyric acid receptor subunit alpha-6/beta-2/delta, sequence (P63138 whole entry): as the sequence (P63138 whole entry) above

[6] = target: T2, Gamma-aminobutyric acid receptor subunit alpha-4/beta-3/delta (Rattus norvegicus, UniProt P18506+P28471+P63079); experiment: Modulation of rat […] GABA-A receptor alpha4beta3delta expressed in HEK293 cells in presence of GABA by patch-clamp assay; format: cell-based; how it was run: as §1
T2 sequence (P18506 whole entry): as the sequence (P18506 whole entry) above
T2 sequence (P28471 whole entry): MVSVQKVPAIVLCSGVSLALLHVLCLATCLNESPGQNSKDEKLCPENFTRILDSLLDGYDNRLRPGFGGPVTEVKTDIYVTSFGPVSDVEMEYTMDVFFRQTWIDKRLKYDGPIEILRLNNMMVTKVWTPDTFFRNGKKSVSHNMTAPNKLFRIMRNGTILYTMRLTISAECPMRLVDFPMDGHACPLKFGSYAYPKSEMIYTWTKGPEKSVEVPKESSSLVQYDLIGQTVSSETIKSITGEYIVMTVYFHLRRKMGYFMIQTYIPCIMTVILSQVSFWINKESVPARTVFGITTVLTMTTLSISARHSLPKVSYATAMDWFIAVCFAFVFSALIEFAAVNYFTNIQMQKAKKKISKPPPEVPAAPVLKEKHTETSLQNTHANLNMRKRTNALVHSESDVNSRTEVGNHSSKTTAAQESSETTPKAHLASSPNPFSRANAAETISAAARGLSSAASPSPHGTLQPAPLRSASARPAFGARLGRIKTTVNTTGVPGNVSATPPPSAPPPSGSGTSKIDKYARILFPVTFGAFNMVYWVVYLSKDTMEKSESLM
T2 sequence (P63079 whole entry): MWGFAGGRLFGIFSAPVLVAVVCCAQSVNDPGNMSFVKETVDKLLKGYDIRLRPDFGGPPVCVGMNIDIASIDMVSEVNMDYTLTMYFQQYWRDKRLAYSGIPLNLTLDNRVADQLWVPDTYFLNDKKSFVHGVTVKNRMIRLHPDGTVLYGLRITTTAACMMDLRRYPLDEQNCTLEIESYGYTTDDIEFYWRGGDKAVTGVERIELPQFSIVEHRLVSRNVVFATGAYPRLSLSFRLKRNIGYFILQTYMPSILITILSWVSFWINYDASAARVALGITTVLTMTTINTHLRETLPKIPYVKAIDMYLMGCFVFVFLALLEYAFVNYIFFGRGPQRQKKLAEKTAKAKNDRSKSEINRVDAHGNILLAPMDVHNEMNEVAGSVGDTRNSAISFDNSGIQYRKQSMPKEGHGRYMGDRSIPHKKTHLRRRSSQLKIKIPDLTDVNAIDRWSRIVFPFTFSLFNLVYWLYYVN

[7] = target: Gamma-aminobutyric acid receptor subunit alpha-6/beta-2 (Rattus norvegicus, UniProt P30191+P63138); experiment: Displacement of [3H]EBOB from rat GABA-A receptor alpha6beta2 expressed in HEK293 cell membranes after 90 mins by liquid scintillation counting analysis; how it was run: as §3
Gamma-aminobutyric acid receptor subunit alpha-6/beta-2, sequence (P30191 whole entry): as the sequence (P30191 whole entry) above
Gamma-aminobutyric acid receptor subunit alpha-6/beta-2, sequence (P63138 whole entry): as the sequence (P63138 whole entry) above

[8] = target: Gamma-aminobutyric acid receptor subunit alpha-1/beta-3/gamma-2 (Rattus norvegicus, UniProt P18508+P62813+P63079); experiment: Modulation of rat […] GABA-A receptor alpha1beta3gamma2 expressed in HEK293 cells in presence of GABA by patch-clamp assay; format: cell-based; how it was run: as §1
Gamma-aminobutyric acid receptor subunit alpha-1/beta-3/gamma-2, sequence (P18508 whole entry): as the sequence (P18508 whole entry) above
Gamma-aminobutyric acid receptor subunit alpha-1/beta-3/gamma-2, sequence (P62813 whole entry): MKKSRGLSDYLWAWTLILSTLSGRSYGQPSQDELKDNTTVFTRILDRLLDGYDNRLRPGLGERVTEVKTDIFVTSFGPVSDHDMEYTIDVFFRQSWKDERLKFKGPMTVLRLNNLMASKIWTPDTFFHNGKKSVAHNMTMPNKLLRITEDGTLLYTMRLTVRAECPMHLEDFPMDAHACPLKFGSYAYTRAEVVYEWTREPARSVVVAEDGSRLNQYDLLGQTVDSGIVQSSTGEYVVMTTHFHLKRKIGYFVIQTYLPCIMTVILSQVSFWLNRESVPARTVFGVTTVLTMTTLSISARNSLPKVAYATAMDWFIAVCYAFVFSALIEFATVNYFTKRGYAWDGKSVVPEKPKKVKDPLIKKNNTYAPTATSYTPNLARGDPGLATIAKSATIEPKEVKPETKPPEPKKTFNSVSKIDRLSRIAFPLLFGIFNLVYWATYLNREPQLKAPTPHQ
Gamma-aminobutyric acid receptor subunit alpha-1/beta-3/gamma-2, sequence (P63079 whole entry): as the sequence (P63079 whole entry) above

[9] = target: Gamma-aminobutyric acid receptor subunit alpha-6/beta-3/delta (Rattus norvegicus) (UniProt P18506+P30191+P63079); experiment: Agonist activity at rat […] GABA-A receptor alpha6beta3delta expressed in HEK293 cells assessed as ratio of I0 to GABA Imax at 10 uM in absence of GABA by patch-clamp assay; format: cell-based; how it was run: as §2
[10] = organism: Rattus norvegicus; experiment: Selectivity ratio of IC50 for rat GABA-A receptor alpha6beta3 expressed in HEK293 cells to IC50 for rat GABA-A receptor alpha6beta3delta expressed in HEK293 cells; format: cell-based
[11] = target: Gamma-aminobutyric acid receptor subunit alpha-6/beta-3 (Rattus norvegicus) (UniProt P30191+P63079); experiment: (§4) Displacement of [3H]EBOB from rat GABA-A receptor alpha6beta3 expressed in HEK293 cell membranes after 90 mins in presence of GABA by liquid scintillation counting analysis
[12] = target: T3, Gamma-aminobutyric acid receptor subunit alpha-6/beta-3 (Rattus norvegicus, UniProt P30191+P63079); experiment: as §4
T3 sequence (P30191 whole entry): as the sequence (P30191 whole entry) above
T3 sequence (P63079 whole entry): as the sequence (P63079 whole entry) above

[13] = target: Gamma-aminobutyric acid receptor subunit alpha-1/beta-3/gamma-2 (Rattus norvegicus) (UniProt P18508+P62813+P63079); experiment: Displacement of [3H]EBOB from rat GABA-A receptor alpha1beta3gamma2 expressed in HEK293 cell membranes at 10 uM after 90 mins by liquid scintillation counting analysis relative to control; how it was run: as §3
[14] = target: GABA A receptor alpha-6/beta-2/gamma-2 (Rattus norvegicus) (UniProt P18508+P30191+P63138); experiment: Displacement of [3H]EBOB from rat GABA-A receptor alpha6beta2gamma2 expressed in HEK293 cell membranes up to 10 uM after 90 mins by liquid scintillation counting analysis relative to control; how it was run: as §3
[15] = target: Gamma-aminobutyric acid receptor subunit alpha-6/beta-3/delta (Rattus norvegicus, UniProt P18506+P30191+P63079); experiment: Displacement of [3H]EBOB from rat GABA-A receptor alpha6beta3delta expressed in HEK293 cell membranes after 90 mins by liquid scintillation counting analysis; how it was run: as §3
Gamma-aminobutyric acid receptor subunit alpha-6/beta-3/delta, sequence (P18506 whole entry): as the sequence (P18506 whole entry) above
Gamma-aminobutyric acid receptor subunit alpha-6/beta-3/delta, sequence (P30191 whole entry): as the sequence (P30191 whole entry) above
Gamma-aminobutyric acid receptor subunit alpha-6/beta-3/delta, sequence (P63079 whole entry): as the sequence (P63079 whole entry) above

[16] = target: T1, Gamma-aminobutyric acid receptor subunit alpha-1/beta-3 (Rattus norvegicus); experiment: Displacement of [3H]EBOB from rat GABA-A receptor alpha1beta3 expressed in HEK293 cell membranes at 10 uM after 90 mins by liquid scintillation counting analysis relative to control; how it was run: as §3
[17] = target: T3, Gamma-aminobutyric acid receptor subunit alpha-6/beta-3; experiment: Modulation of rat […] GABA-A receptor alpha6beta3 expressed in HEK293 cells in presence of GABA by patch-clamp assay; format: cell-based; how it was run: as §1
[18] = target: T2, Gamma-aminobutyric acid receptor subunit alpha-4/beta-3/delta; experiment: Displacement of [3H]EBOB from rat GABA-A receptor alpha4beta3delta expressed in HEK293 cell membranes after 90 mins by liquid scintillation counting analysis; how it was run: as §3
[19] = target: Gamma-aminobutyric acid receptor subunit alpha-4/beta-3/gamma-2 (Rattus norvegicus) (UniProt P18508+P28471+P63079); experiment: Modulation of rat eGFP-fused GABA-A receptor alpha4beta3gamma2 expressed in HEK293 cells at <=1 uM in presence of GABA by patch-clamp assay relative to control; format: cell-based

Activity [1]: 201% | Ratio [2]: 0.074 | IC50 [4]: 1130 nM | IC50 [5]: 150 nM | EC50 [6]: 150 nM | IC50 [7]: 630 nM | EC50 [8]: 2010 nM | Ratio [9]: 1.04 | Imax [11]: 96% | IC50 [12]: 960 nM | Imax [13]: 13% | Imax [14]: 89% | IC50 [15]: 310 nM | Imax [16]: 25% | EC50 [17]: 170 nM | IC50 [18]: 510 nM | Activity [19]: inactive
Compound: O=C(Nc1c(-c2cccs2)nc2c(Br)cc(Br)cn12)c1ccc(Cl)cc1
Ratio IC50 [3]: 3 | Ratio IC50 [10]: 2.5

Reference: ChEMBL document CHEMBL4190374, “Structure-Function Evaluation of Imidazopyridine Derivatives Selective for δ-Subunit-Containing γ-Aminobutyric Acid Type A (GABAA) Receptors” (J Med Chem, 2018)
